{"source": "PubChem BioAssay AID624165", "about": "(Southern Research Specialized Biocontainment Screening …, 2012)", "tested_on": "Plasmodium falciparum M18 aspartyl aminopeptidase (PfM18AAP)", "test": "inhibition of P. falciparum M18 aspartyl aminopeptidase – biochemical, QFRET, H-Glu-NHMec substrate, set 3, selectivity assay for PFM1AAP inhibitor project, dose response (AID 624165)", "summary_of_the_method": "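Assay system – recombinant PfM18AAP enzyme · Quantity – enzyme 5 µg/mL · Medium – pH 7.5 Tris, 2 mM CoCl2 · Compound dosing – 10-point twofold dilution series, 100 down to 0.2 µM · Schedule – reaction 90 min, room temperature · Detection – fluorescence at 370/460 nm · Benchmarks – no-enzyme background wells · Replication – each compound tested in triplicate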", "note": "The source made the active and inactive calls.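 Rule for the calls: active = inhibition of 30% or more at any tested concentration; inactive = the rest.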"}
{"smiles": "O=C(NCc1cccc(F)c1)C1CCN(S(=O)(=O)c2ccc(Br)cc2)CC1", "values": [{"measurement": "outcome", "value": "inactive"}]}
{"smiles": "O=C(NCc1ccc(F)cc1)C1CCN(S(=O)(=O)c2cc(Br)c(Br)s2)CC1", "values": [{"measurement": "outcome", "value": "inactive"}]}
{"smiles": "O=C(NCc1cccc(F)c1)C1CCN(S(=O)(=O)c2sccc2Br)CC1", "values": [{"measurement": "outcome", "value": "inactive"}]}
{"smiles": "O=C(NCc1cccc(F)c1)C1CCN(S(=O)(=O)c2cc(Br)c(Br)s2)CC1", "values": [{"measurement": "outcome", "value": "inactive"}]}
{"smiles": "O=C(NCc1ccccc1F)C1CCN(S(=O)(=O)c2cc(Br)c(Br)s2)CC1", "values": [{"measurement": "outcome", "value": "inactive"}]}
{"smiles": "O=C(NCc1ccc(F)cc1)C1CCN(S(=O)(=O)c2ccc(Br)cc2)CC1", "values": [{"measurement": "outcome", "value": "inactive"}]}
{"smiles": "O=C(NCc1cccc(F)c1)C1CCN(S(=O)(=O)c2ccc(Br)s2)CC1", "values": [{"measurement": "outcome", "value": "inactive"}]}
{"smiles": "O=C(Nc1ccc2c(c1)OCO2)C1CCN(S(=O)(=O)c2cc(Br)c(Br)s2)CC1", "values": [{"measurement": "outcome", "value": "inactive"}]}
{"smiles": "O=C(Nc1ccc2c(c1)OCO2)C1CCN(S(=O)(=O)c2ccc(Cl)s2)CC1", "values": [{"measurement": "outcome", "value": "inactive"}]}
{"smiles": "O=C(NCc1ccccc1F)C1CCN(S(=O)(=O)c2ccc(Cl)s2)CC1", "values": [{"measurement": "outcome", "value": "inactive"}]}
{"smiles": "O=C(NCc1ccc2c(c1)OCO2)C1CCN(S(=O)(=O)c2cc(Br)c(Br)s2)CC1", "values": [{"measurement": "outcome", "value": "inactive"}]}
{"smiles": "O=C(Nc1ccc2c(c1)OCO2)C1CCN(S(=O)(=O)c2sccc2Br)CC1", "values": [{"measurement": "outcome", "value": "inactive"}]}
{"smiles": "O=C(NCc1ccccc1F)C1CCN(S(=O)(=O)c2sccc2Br)CC1", "values": [{"measurement": "outcome", "value": "inactive"}]}
{"smiles": "O=C(NCCc1ccc2c(c1)OCO2)C1CCN(S(=O)(=O)c2ccc(Cl)s2)CC1", "values": [{"measurement": "outcome", "value": "inactive"}]}
{"smiles": "O=C(Nc1ccc2c(c1)OCO2)C1CCN(S(=O)(=O)c2ccc(Br)cc2)CC1", "values": [{"measurement": "outcome", "value": "inactive"}]}
{"smiles": "O=C(NCc1ccc2c(c1)OCO2)C1CCN(S(=O)(=O)c2ccc(Br)cc2)CC1", "values": [{"measurement": "outcome", "value": "inactive"}]}
{"smiles": "O=C(Nc1ccc2c(c1)OCO2)C1CCN(S(=O)(=O)c2ccc(Br)s2)CC1", "values": [{"measurement": "outcome", "value": "inactive"}]}
{"smiles": "O=C(NCc1ccccc1F)C1CCN(S(=O)(=O)c2ccc(Br)s2)CC1", "values": [{"measurement": "outcome", "value": "inactive"}]}
{"smiles": "O=C(NCc1ccc(F)cc1)C1CCN(S(=O)(=O)c2ccc(Br)s2)CC1", "values": [{"measurement": "outcome", "value": "inactive"}]}
{"smiles": "O=C(NCc1ccc(F)cc1)C1CCN(S(=O)(=O)c2sccc2Br)CC1", "values": [{"measurement": "outcome", "value": "inactive"}]}
{"smiles": "O=C(NCCc1ccc2c(c1)OCO2)C1CCN(S(=O)(=O)c2cc(Br)c(Br)s2)CC1", "values": [{"measurement": "outcome", "value": "inactive"}]}
{"smiles": "O=C(NCCc1ccc2c(c1)OCO2)C1CCN(S(=O)(=O)c2ccc(Br)s2)CC1", "values": [{"measurement": "outcome", "value": "inactive"}]}
{"smiles": "O=C(NCc1ccc2c(c1)OCO2)C1CCN(S(=O)(=O)c2ccc(Cl)s2)CC1", "values": [{"measurement": "outcome", "value": "inactive"}]}
{"smiles": "O=C(NCc1ccccc1F)C1CCN(S(=O)(=O)c2ccc(Br)cc2)CC1", "values": [{"measurement": "outcome", "value": "inactive"}]}
{"smiles": "O=C(NCCc1ccc2c(c1)OCO2)C1CCN(S(=O)(=O)c2ccc(Br)cc2)CC1", "values": [{"measurement": "outcome", "value": "inactive"}]}
{"smiles": "O=C(NCCc1ccc2c(c1)OCO2)C1CCN(S(=O)(=O)c2sccc2Br)CC1", "values": [{"measurement": "outcome", "value": "inactive"}]}
{"smiles": "O=C(NCc1ccc2c(c1)OCO2)C1CCN(S(=O)(=O)c2sccc2Br)CC1", "values": [{"measurement": "outcome", "value": "inactive"}]}
{"smiles": "O=C(NCc1cccc(F)c1)C1CCN(S(=O)(=O)c2ccc(Cl)s2)CC1", "values": [{"measurement": "outcome", "value": "inactive"}]}
{"smiles": "O=C(NCc1ccc(F)cc1)C1CCN(S(=O)(=O)c2ccc(Cl)s2)CC1", "values": [{"measurement": "outcome", "value": "inactive"}]}
{"smiles": "O=C(NCc1ccc2c(c1)OCO2)C1CCN(S(=O)(=O)c2ccc(Br)s2)CC1", "values": [{"measurement": "outcome", "value": "inactive"}]}
